# Hits are enriched below; roughly 3.1% of the tested compounds scored in any of these assays.
# rCAG binder-1 – binders of r(CAG) RNA repeats, primary screen, biochemical, fluorescence; r(CAG) RNA repeat, TO-PRO-1 dye displacement fluorescence; inhibition, % at 3 µM; 370,000 tested, 1.3% active;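 active = inhibition above the plate cutoff, the mean of all test compounds on that plate plus 3 SD, cut at about 35% in these data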;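 also: higher means more dye released from RNA so lower well fluorescence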
# UHRF1 binding – UHRF1 methylated DNA binding inhibitors, primary screen, counter-screen for MBD2 inhibitor project, biochemical, TR-FRET, human UHRF1, single concentration; inhibition, % at 4.4 µM; E3 ubiquitin-protein ligase UHRF1 (Homo sapiens), Q96T88; 370,000 tested, 0.75% active; UHRF1 binding to methylated oligo; in the data active = inhibition above about 21%;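 also: UHRF1 SRA domain binding a hemimethylated CpG hairpin DNA probe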
# ATG4B inhibitor – ATG4B protease inhibitors, primary screen, biochemical, fluorescence, uHTS; 340,000 tested, 0.51% active; inhibition, % at 8.33 µM; AID 504462, 2011; ATG4B cleavage of LC3-PLA2, NBD-HPC fluorescence, 1 h; in the data active = inhibition above about 40%
# LEDGF integ inh – blockers of LEDGF/p75-dependent integrase strand transfer – biochemical, TR-FRET, high throughput, primary screen | TR-FRET IN-LEDGF/p75 DNA integration, Eu/Cy5 | inhibition, % at 3.7 µM | 370,000 tested, 0.64% active | AID 743269, 2014;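 active = inhibition above the screen-wide mean plus 3 SD, cut at about 13% in these data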;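 also: signal is the Cy5 over europium emission ratio at 671 and 618 nm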
# MBD2 DNA inh – inhibitors of MBD2 binding to methylated DNA, primary screen, biochemical, TR-FRET, DNA-binding domain, human; MBD2 binding to methylated oligonucleotide; Methyl-CpG-binding domain protein 2 (Homo sapiens), Q9UBB5; AID 686964, 2013; 370,000 tested, 0.31% active; inhibition, % at 4.4 µM; in the data active = inhibition above about 13%
# Target sequence (Q9UBB5 whole entry, looked up, the tested form may be a part): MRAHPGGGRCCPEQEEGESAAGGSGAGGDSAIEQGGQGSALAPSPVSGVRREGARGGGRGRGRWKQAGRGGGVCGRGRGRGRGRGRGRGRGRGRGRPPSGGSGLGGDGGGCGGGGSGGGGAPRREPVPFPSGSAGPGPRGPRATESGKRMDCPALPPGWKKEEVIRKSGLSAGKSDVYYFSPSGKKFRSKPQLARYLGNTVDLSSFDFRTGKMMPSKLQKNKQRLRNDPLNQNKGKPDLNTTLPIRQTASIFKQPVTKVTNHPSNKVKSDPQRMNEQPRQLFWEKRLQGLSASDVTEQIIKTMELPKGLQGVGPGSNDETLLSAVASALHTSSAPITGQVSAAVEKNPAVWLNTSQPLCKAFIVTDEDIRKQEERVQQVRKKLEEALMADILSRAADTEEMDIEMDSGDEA
# CSN deneddyl inh – inhibitors of CSN-mediated cullin deneddylation, primary screen, biochemical, fluorescence polarization, uHTS. COP9 signalosome complex subunit 5 (Homo sapiens), Q92905. Purified CSN, SCF-Nedd8-OG deneddylation. inhibition, % at 12.5 µM. 360,000 tested, 0.38% active. AID 651999, 2013;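 active = pattern-corrected inhibition above about 35%, with an unprinted fluorescence ratio check between 0.5 and 1.5, limit read from the data, passing the limit was not always enough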
#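 assay system = purified human Csn5 enzyme expressed in HEK293T cells | amount = 0.24 nM enzyme | buffer or medium = Tris/NaCl/DTT buffer, pH 7.5 | reagent = 10 nM SCFSkp2-Nedd8OG | compound = one concentration, 12.5 µM, 0.25% DMSO | times = 90 min reaction at room temperature | signal = FP | read-out basis = % inhibition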
# rCAG binder conf – small molecules binding CAG repeat RNA – biochemical, fluorescence, confirmation; shares compounds with rCAG binder-1; 4,300 tested, 70% active; AID 652065, 2013; inhibition, % at 3 µM; r(CAG) RNA repeat, TO-PRO-1 dye displacement fluorescence;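 active = inhibition above a per-plate cutoff, the mean inhibition of sample wells plus 3 SD, cut at about 35% in these data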;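 also: loss of TO-PRO-1 fluorescence as compound displaces dye from 1x1 AA loop RNA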
# dCAG dye counter – displacement of TO-PRO-1 from CAG DNA duplex, counter-screen for rCAG RNA repeat binder project, biochemical, fluorescence, TO-PRO-1 dye, d(CAG) DNA oligo. shares compounds with rCAG binder-1. d(CAG) DNA oligo TO-PRO-1 dye displacement. inhibition, % at 3 µM. 4,300 tested, 94% active;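 active = inhibition above its plate's cutoff, the mean test-well inhibition plus 3 SD, cut at about 4.8% in these data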;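 also: hits displace the dye from DNA and so lower well fluorescence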
# dCAG dye DR – inhibitors of DNA CAG/GTC TO-PRO-1 complex, dose response, counter-screen for rCAG RNA repeat binder project, biochemical, fluorescence, TO-PRO-1 dye | DNA CAG/GTC duplex TO-PRO-1 dye displacement fluorescence | AID 686960, 2013 | 250 tested, 20% active | shares compounds with rCAG binder-1 | IC50, µM; in the data active = IC50 below about 10 µM
# dCAG TOPRO ctr – TO-PRO-1 dye complex inhibitors on d(CAG) DNA, dose response, counter-screen, biochemical, fluorescence, late stage. d(CAG) DNA duplex TO-PRO-1 dye displacement. shares compounds with rCAG binder-1. 30 tested, 80% active. IC50, µM. AID 720649, 2013
# rCAG binder-2 – molecules binding r(CAG) RNA repeats, late stage dose response, late-stage follow-up, biochemical, fluorescence, dose response, powder samples | IC50, µM | shares compounds with rCAG binder-1 | 30 tested, 100% active | AID 720651, 2013 | r(CAG) RNA TO-PRO-1 dye displacement
# A number is an active result; 0 = inactive; - = not tested or not shown. Unless noted, no rule for the calls is given here.
SMILES,rCAG binder-1,UHRF1 binding,ATG4B inhibitor,LEDGF integ inh,MBD2 DNA inh,CSN deneddyl inh,rCAG binder conf,dCAG dye counter,others
CC(=O)c1c(O)c(C)c(O)c2c1OC1=CC(=O)C(C(C)=O)C(=O)[C@@]12C (stereo partly specified),42,0,0,0,0,0,0,0,
Cc1cccc(C(CC(=O)NCc2ccco2)c2ccccc2)c1O (stereo unspecified),0,0,0,0,0,0,-,-,
COC(=O)[C@]12C[C@H](CC(=O)NCCCN3CCCC3=O)C(=O)N(CCc3ccc(OC)c(OC)c3)C1=C[C@H](C1CCCC1)O[C@@H]2C,0,0,-,0,0,-,-,-,
Cc1ccccc1S(=O)(=O)NC(=O)C1(C)CCN1C(=O)CC(c1ccccc1)c1ccccc1 (stereo unspecified),47,0,-,0,0,0,0,7.0,
O=C(OC12CCCN(C1)/C(=C/c1cccnc1)C2)C1CCCCC1 (stereo unspecified),0,0,-,0,0,-,-,-,
CC(C)c1ccccc1NC(=O)[C@@H]1CCCN1S(=O)(=O)c1cccc2cccnc12,-,0,-,0,0,-,-,-,
COc1cc(/C=C2\C(=N)N3N=C(S(C)(=O)=O)SC3=NC2=O)cc(OC)c1OCCOc1cccc(C)c1,51,0,0,0,0,0,89,69,
C/C(=N\NC(=O)Cc1cccs1)c1ccco1,0,0,-,0,0,-,-,-,
COc1cc(Cl)c(C)cc1NC(=O)c1ccc2c(SCC(=O)O)c3c(nc2c1)CCCC3,0,0,0,0,0,0,-,-,
O=C(O)c1ccccc1/C=N/NC(=O)c1cc(-c2ccco2)nc2ccccc12,35,0,0,0,0,0,45,21,
O=C(Cn1cc2c(n1)CCCCC2)NCc1ccccc1,41,0,0,0,0,0,0,0,
O=C(Nc1cccc(NC(=O)c2ccc([N+](=O)[O-])o2)c1)c1ccco1,0,0,0,0,0,0,-,-,
CCOC(=O)c1ccc(NC(=O)c2cc(OC)c(OC)c(OC)c2Br)cc1,0,0,0,0,0,0,-,-,
COc1cc(C)c(C(=O)Oc2cc(C)c(C(=O)O)c(O)c2C)c(OC)c1C,52,0,0,0,0,0,55,17,
CN1c2ccc(C#CC3CC3)cc2[C@@H]2[C@@H](CCN2C(=O)C2CCOCC2)[C@H]1CO,0,0,-,0,0,-,-,-,
O=C(CCN1C(=O)/C(=C\c2cccs2)SC1=S)Nc1ccc(C(=O)O)cc1,55,0,0,0,0,0,40,11,
Cc1oc2c(cc(NS(=O)(=O)c3ccc(C(C)C)cc3)c3ccccc32)c1C(=O)O,54,0,0,0,0,0,63,28,
CCn1c2ccccc2c2cc(/C=N/NC(=O)c3cc(O)cc(O)c3)ccc21,37.5,0,0,0,0,0,37.0,21.3,
COc1ccc2nc(N/C(=N/S(=O)(=O)c3cccs3)c3ccccc3Cl)sc2c1,48,0,0,0,0,0,41,13,
COc1cc(NS(=O)(=O)c2ccc(NC(=O)COc3ccc(C)cc3C)cc2)nc(OC)n1,45,0,0,0,0,0,46,14,
COc1ccc(-n2c(C)cc(/C=C3/SC(=S)N(C)C3=O)c2C)cc1,0,0,0,0,0,0,-,-,
Cc1cccc(OCCCC(=O)Nc2ccc(S(=O)(=O)Nc3onc(C)c3C)cc2)c1C,59.3,0,0,0,0,0,0,8.5,
O=C(O)COc1ccccc1/C=N/NC(=O)c1cc(-c2ccc(Cl)cc2)nc2ccccc12,79,0,0,0,0,0,72,33,dCAG dye DR=0
COc1cc(NS(=O)(=O)c2ccc(NC(=S)NC(C)=O)cc2)nc(OC)n1,0,0,0,0,0,0,-,-,
CSCCC(NC(=O)c1ccc(Cl)cc1)C(=O)OCC(=O)N1CCCC1=O (stereo unspecified),0,0,0,0,0,0,-,-,
SMILES,rCAG binder-1,UHRF1 binding,ATG4B inhibitor,LEDGF integ inh,MBD2 DNA inh,CSN deneddyl inh,rCAG binder conf,dCAG dye counter,others
COc1cccc(/C=N/Nc2snc(SC)c2C#N)c1,47,0,0,0,0,0,36,15,
CC[C@@H](C)[C@H](NC(=O)Cc1c(C)c2c(cc(C)c3c(C)c(C)oc32)oc1=O)C(=O)O,35,0,0,0,0,0,0,5.7,
COc1ccc(-n2c(O)c(/C=N/NS(=O)(=O)c3ccc(C)c([N+](=O)[O-])c3)c3ccccc3c2=O)cc1OC,37,0,0,0,0,0,57,25,
COc1ccc(/C=N/NC(=O)c2ccc(O)cc2O)cc1CSc1ccccn1,35.9,0,0,0,0,0,0,12.0,
CC(=O)C1=C(O)C(=Cc2ccccc2)OC1=O,36.0,0,-,0,0,0,0,6.6,
Cc1cc(Nc2ccc(Br)cc2)nc(-c2ccccc2O)n1,38,0,0,0,0,0,0,0,
COC(=O)CN1CCN(C(=O)c2nocc2C)CC1,0,0,-,0,0,-,-,-,
O=C(Nc1nc2ncccn2c1-c1ccc(F)cc1)C1CC1,0,0,-,0,0,-,-,-,
COc1cc(/C=C2/C(=O)c3cccc([N+](=O)[O-])c3C2=O)c(Br)cc1O,60,0,0,0,0,0,89,62,
